Data: ChEMBL document CHEMBL1157242, “Triterpene saponins with gastroprotective effects from tea seed (the seeds of Camellia sinensis)” (2006)
Counter-ions that a name gives are not always drawn.

Key:
Details in all cases: Gastric mucosa
Rattus norvegicus [1] = assay: Gastroprotective effect in […] assessed as inhibition of ethanol-induced gastric mucosal lesions at 5 mg/kg, po administered 1 hr prior to ethanol challenge relative to control; type: functional
Outline: (§1)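 Male […] fasted 24-26 h with free access to water, conscious. Given agent orally at 5.0 mL/kg, suspended in 5% acacia or 0.5% CMC-Na. 1 h later, 99.5% ethanol 1.5 mL/rat by orogastric tube. After 1 h, stomach fixed with 1.5% formalin and opened. Lesion index is total lesion length (mm). Inhibition is versus vehicle controls, n = 4-6.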

Rattus norvegicus [2] = assay: Gastroprotective effect in […] assessed as inhibition of ethanol-induced gastric mucosal lesions at 10 mg/kg, po administered 1 hr prior to ethanol challenge relative to control; type: functional; outline: as §1
Rattus norvegicus [3] = assay: Gastroprotective effect in […] assessed as inhibition of ethanol-induced gastric mucosal lesions at 15 mg/kg, po administered 1 hr prior to ethanol challenge relative to control; type: functional; outline: as §1
Rattus norvegicus [4] = assay: Gastroprotective effect in […] assessed as inhibition of ethanol-induced gastric mucosal lesions at 20 mg/kg, po administered 1 hr prior to ethanol challenge relative to control; type: functional; outline: as §1
Rattus norvegicus [5] = assay: Gastroprotective effect in […] assessed as inhibition of ethanol-induced gastric mucosal lesions at 75 mg/kg, po administered 1 hr prior to ethanol challenge relative to control; type: functional; outline: as §1
Rattus norvegicus [6] = assay: Gastroprotective effect in […] assessed as inhibition of ethanol-induced gastric mucosal lesions at 150 mg/kg, po administered 1 hr prior to ethanol challenge relative to control; type: functional; outline: as §1
Rattus norvegicus [7] = assay: Gastroprotective effect in […] assessed as inhibition of ethanol-induced gastric mucosal lesions at 300 mg/kg, po administered 1 hr prior to ethanol challenge relative to control; type: functional; outline: as §1
Rattus norvegicus [8] = assay: Gastroprotective effect in […] assessed as inhibition of ethanol-induced gastric mucosal lesions at 5 mg/kg, po administered 1 hr prior to ethanol challenge relative to control

C/C=C(/C)C(=O)O[C@H]1[C@H](OC(C)=O)[C@@]2(CO)C(CC1(C)C)C1=CCC3[C@@]4(C)CC[C@H](O[C@@H]5O[C@H](C(=O)O)[C@@H](O)[C@H](O[C@@H]6OC[C@H](O)[C@H](O)[C@H]6O[C@@H]6OC[C@@H](O)[C@H](O)[C@H]6O)[C@H]5O[C@H]5O[C@H](CO)[C@H](O)[C@H](O)[C@H]5O)[C@@](C)(CO)C4CC[C@@]3(C)[C@]1(C)C[C@H]2O (stereo partly drawn) [ASSAMSAPONINS D]
inhibition in vivo at 5 mg/kg (Rattus norvegicus [1]): 47.9%

C/C=C(/C)C(=O)O[C@H]1[C@H](O)[C@@]2(COC(C)=O)C(CC1(C)C)C1=CCC3[C@@]4(C)CC[C@H](O[C@@H]5O[C@H](C(=O)O)[C@@H](O)[C@H](O[C@@H]6OC[C@H](O)[C@H](O)[C@H]6O[C@@H]6OC[C@@H](O)[C@H](O)[C@H]6O)[C@H]5O[C@H]5O[C@H](CO)[C@H](O)[C@H](O)[C@H]5O)[C@@](C)(CO)C4CC[C@@]3(C)[C@]1(C)C[C@H]2O (stereo partly drawn) [THEASAPONINS A2]
inhibition in vivo at 5 mg/kg (Rattus norvegicus [1]): 54.7%

COc1ccc2[nH]c([S+]([O-])Cc3ncc(C)c(OC)c3C)nc2c1 (stereo not drawn) [OMEPRAZOLE]
inhibition in vivo at 10 mg/kg (Rattus norvegicus [2]): 43.1% | inhibition in vivo at 15 mg/kg (Rattus norvegicus [3]): 82% | inhibition in vivo at 20 mg/kg (Rattus norvegicus [4]): 89.4%

NC[C@H]1CC[C@H](C(=O)Oc2ccc(CCC(=O)O)cc2)CC1 [CETRAXATE HYDROCHLORIDE]
inhibition in vivo at 75 mg/kg (Rattus norvegicus [5]): 41.2% | inhibition in vivo at 150 mg/kg (Rattus norvegicus [6]): 65.6% | inhibition in vivo at 300 mg/kg (Rattus norvegicus [7]): 79.4%

C/C=C(/C)C(=O)O[C@H]1[C@H](O)[C@@]2(COC(C)=O)C(CC1(C)C)C1=CCC3[C@@]4(C)CC[C@H](O[C@@H]5O[C@H](C(=O)O)[C@@H](O)[C@H](O[C@@H]6OC[C@H](O)[C@H](O)[C@H]6O[C@@H]6OC[C@@H](O)[C@H](O)[C@H]6O)[C@H]5O[C@H]5O[C@H](CO)[C@H](O)[C@H](O)[C@H]5O)[C@@](C)(C(=O)OC)C4CC[C@@]3(C)[C@]1(C)C[C@H]2O (stereo partly drawn) [THEASAPONINS F3]
inhibition in vivo at 5 mg/kg (Rattus norvegicus [1]): 42.1%

C/C=C(/C)C(=O)O[C@H]1[C@H](O)[C@@]2(COC(C)=O)C(CC1(C)C)C1=CCC3[C@@]4(C)CC[C@H](O[C@@H]5O[C@H](C(=O)O)[C@@H](O)[C@H](O[C@@H]6OC[C@H](O)[C@H](O)[C@H]6O[C@@H]6OC[C@@H](O)[C@H](O)[C@H]6O)[C@H]5O[C@H]5O[C@H](CO)[C@H](O)[C@H](O)[C@H]5O)[C@@](C)(C=O)C4CC[C@@]3(C)[C@]1(C)C[C@H]2O (stereo partly drawn) [THEASAPONINS E2]
inhibition in vivo at 5 mg/kg (Rattus norvegicus [8]): 77.6%

C/C=C(/C)C(=O)O[C@H]1[C@H](OC(C)=O)[C@@]2(CO)C(CC1(C)C)C1=CCC3[C@@]4(C)CC[C@H](O[C@@H]5O[C@H](C(=O)O)[C@@H](O)[C@H](O[C@@H]6OC[C@H](O)[C@H](O)[C@H]6O[C@@H]6OC[C@@H](O)[C@H](O)[C@H]6O)[C@H]5O[C@H]5O[C@H](CO)[C@H](O)[C@H](O)[C@H]5O)[C@@](C)(C=O)C4CC[C@@]3(C)[C@]1(C)C[C@H]2O (stereo partly drawn) [THEASAPONINS E1]
inhibition in vivo at 5 mg/kg (Rattus norvegicus [8]): 71.4%

C/C=C(/C)C(=O)O[C@H]1[C@H](O)[C@@]2(CO)C(CC1(C)C)C1=CCC3[C@@]4(C)CC[C@H](O[C@@H]5O[C@H](C(=O)O)[C@@H](O)[C@H](O[C@@H]6OC[C@H](O)[C@H](O)[C@H]6O[C@@H]6OC[C@@H](O)[C@H](O)[C@H]6O)[C@H]5O[C@H]5O[C@H](CO)[C@H](O)[C@H](O)[C@H]5O)[C@@](C)(CO)C4CC[C@@]3(C)[C@]1(C)C[C@H]2O (stereo partly drawn) [THEASAPONINS A1]
inhibition in vivo at 5 mg/kg (Rattus norvegicus [1]): 37%

C/C=C(/C)C(=O)O[C@H]1CC(C)(C)CC2C3=CCC4[C@@]5(C)CC[C@H](O[C@@H]6O[C@H](C(=O)O)[C@@H](O)[C@H](O[C@@H]7OC[C@H](O)[C@H](O)[C@H]7O[C@@H]7OC[C@@H](O)[C@H](O)[C@H]7O)[C@H]6O[C@H]6O[C@H](CO)[C@H](O)[C@H](O)[C@H]6O)[C@@](C)(C=O)C5CC[C@@]4(C)[C@]3(C)C[C@@H](O)[C@]21CO (stereo partly drawn) [ASSAMSAPONINS A]
inhibition in vivo at 5 mg/kg (Rattus norvegicus [1]): 61%
